Source: PubChem (Broad Institute)
Shown are actives, neighbours in structure and some others; about 0.19% of the full set was active somewhere.
GASC1 inh: inhibitors of GASC-1 (KDM4C) histone demethylase, primary screen, biochemical, single concentration HTS; inhibition, % at 12.5 µM; GST-KDM4C 2-372, H3K9me3 peptide, LANCE TR-FRET; actives 0.15% (n = 96,000); Lysine-specific demethylase 4C (Homo sapiens), Q9H3R0;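 active means mean replicate inhibition above about 25%, with at least 55% of replicates also reaching it, limit read from the data, passing the limit was not always enough; inconclusive means only one of those two conditions met; inactive means neither condition met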
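Test system: N-terminal GST-fused human GASC-1 (KDM4C) fragment, residues 2-372; quantity: GASC-1 enzyme at 10 nM final in reaction; dosing: single dose; schedule: 30 min demethylation and 1 h detection at room temperature; signal: LANCE TR-FRET, excitation 340 nm, emissions 618 and 671 nm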
IDH1 R132H inh: inhibitors of IDH1 R132H reductase, primary screen, biochemical, plate reader, single point; inhibition, % at 10 µM; AID 624101, 2012; diaphorase/resazurin fluorescence, 60 min; actives 0.18% (n = 70,000); Isocitrate dehydrogenase [NADP] cytoplasmic (Homo sapiens), O75874; in the data active means inhibition above about 34%; inconclusive means no clear call, values can overlap the other calls; inactive means below about 11%;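 further: 0% = DMSO and 100% = no enzyme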
Target sequence (O75874 whole entry R132H): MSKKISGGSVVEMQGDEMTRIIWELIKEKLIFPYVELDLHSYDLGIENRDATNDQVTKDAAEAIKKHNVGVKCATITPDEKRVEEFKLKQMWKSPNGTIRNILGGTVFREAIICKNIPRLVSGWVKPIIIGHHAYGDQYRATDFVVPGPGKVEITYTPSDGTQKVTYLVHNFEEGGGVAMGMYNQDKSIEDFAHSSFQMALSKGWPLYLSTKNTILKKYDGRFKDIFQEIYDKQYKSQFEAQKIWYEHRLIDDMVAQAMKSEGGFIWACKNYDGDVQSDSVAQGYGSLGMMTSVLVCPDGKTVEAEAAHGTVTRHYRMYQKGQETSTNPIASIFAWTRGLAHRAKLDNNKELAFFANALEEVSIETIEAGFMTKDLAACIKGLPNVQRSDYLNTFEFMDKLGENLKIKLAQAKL
Starred values were filed as active, the others as inactive; ? = inconclusive; / = not tested or not shown; ! = a repeat was not active.

SMILES | GASC1 inh | IDH1 R132H inh
O=C(COc1ccccc1[N+](=O)[O-])Nc1ccc(N2CCN(C(=O)c3ccco3)CC2)cc1 | / | 0.2
C[C@H]1CN([C@@H](C)CO)C(=O)c2cc(C#Cc3ccccc3)cnc2O[C@@H]1CN(C)CC1CCOCC1 | 1.3 | -0.7
COCC(=O)N(C)C[C@H]1Oc2ncc(C#CC(C)(C)O)cc2C(=O)N([C@@H](C)CO)C[C@H]1C | 27.2* | 2.2
COc1ccc(N(CC(=O)Nc2ccc(I)cc2C)S(C)(=O)=O)cc1Cl | / | 0.1
CN([NH2+][O-])c1cc(O)ccc1O | / | 69.3*
COc1ccccc1C#Cc1cnc2c(c1)C(=O)N([C@@H](C)CO)C[C@@H](C)[C@@H](CN(C)C)O2 | -0.7 | -0.3
CC(C)C(C(=O)O)N1C(=O)/C(=C/c2ccccc2)SC1=S (centres undefined) | / | 0.8
CN(C)c1ccc2c(c1)[C@H]1C[C@@H](CC(=O)NCc3ccccc3)O[C@@H](CO)[C@H]1O2 | 39.6* | -1.6
CN1C(=O)c2cc(NC(=O)Nc3ccccc3Cl)ccc2OC[C@@H]2O[C@@H](CC(=O)O)CC[C@@H]21 | -0.2 | /
CN1C(=O)c2cc(NC(=O)Nc3ccccc3Cl)ccc2OC[C@H]2O[C@@H](CC(=O)O)CC[C@@H]21 | 49.5* | /
CC(C)CC#Cc1ccc2c(c1)O[C@H](CN(C)C(=O)Cc1cccnc1)[C@H](C)CN([C@H](C)CO)S2(=O)=O | 1.8 | 51.8*
CC(C)CC#Cc1ccc2c(c1)O[C@H](CN(C)C(=O)Cc1ccncc1)[C@@H](C)CN([C@H](C)CO)S2(=O)=O | 1.0 | 5.5
CN(C)c1ccc2c(c1)[C@@H]1C[C@H](CC(=O)NCc3ccc(-c4ccccc4)cc3)O[C@@H](CO)[C@@H]1O2 | 6.1 | -4.8
Cc1cccc(C)c1Nc1c(CN2C(=O)c3ccccc3C2=O)nc2ccc(Br)cn12 | / | -1.5
C[C@@H]1CN([C@H](C)CO)C(=O)c2cc(C#Cc3ccncc3)cnc2O[C@@H]1CN(C)Cc1ccncc1 | 1.9 | /
CC(C)CC#Cc1ccc2c(c1)O[C@@H](CN(C)C(=O)Cc1ccncc1)[C@@H](C)CN([C@H](C)CO)S2(=O)=O | 3.0 | 3.1
CN(c1ccccc1C(=O)Nc1ccccc1C(=O)N1CCOCC1)S(C)(=O)=O | / | -0.3
CN(C)c1ccc2c(c1)[C@@H]1C[C@@H](CC(=O)NCc3ccc(-c4ccccc4)cc3)O[C@@H](CO)[C@@H]1O2 | 0.3 | /
COc1ccc(Cl)cc1N(CC(=O)Nc1cc(Cl)ccc1C)S(C)(=O)=O | / | -0.6
O=C(O)C(c1ccccc1)N1C(=O)/C(=C/c2ccncc2)SC1=S (centres undefined) | / | 66.4*
O=C(C[C@@H]1C[C@H]2c3cc(NC(=O)NC4CCCCC4)ccc3O[C@H]2[C@@H](CO)O1)NCc1ccccn1 | -2.0 | 0.1
C[C@@H]1CN([C@@H](C)CO)C(=O)c2cc(C#Cc3ccccc3)cnc2O[C@H]1CN(C)CC1CCOCC1 | 34.9* | 24.8
C[C@@H]1CN([C@@H](C)CO)C(=O)c2cc(-c3ccncc3)cnc2O[C@@H]1CN(C)S(=O)(=O)c1ccc(F)cc1 | 2.2 | 4.3
CN(C)c1ccc2c(c1)[C@H]1C[C@H](CC(=O)NCc3ccccn3)O[C@H](CO)[C@H]1O2 | 34.0* | -3.5
COc1ccccc1-c1cc(=O)c2ccccc2o1 | / | -0.9
SMILES | GASC1 inh | IDH1 R132H inh
C[C@@H]1CN([C@@H](C)CO)C(=O)c2cc(Br)cnc2O[C@@H]1CN(C)C(=O)Nc1ccc(F)cc1 | -2.5 | 0.0
Cn1c(=O)c2c(ncn2CCCN)n(C)c1=O | / | 0.1
COc1ccc(S(=O)(=O)N(C)CC(=O)Nc2ccccc2)cc1Cl | / | -0.4
COc1ccccc1C#Cc1cnc2c(c1)C(=O)N([C@@H](C)CO)C[C@H](C)[C@H](CN(C)C)O2 | 29.3* | -1.2
C[C@H](CO)N1C[C@H](C)[C@@H](CN(C)S(=O)(=O)c2cn(C)cn2)Oc2ccc(NC(=O)CCC(F)(F)F)cc2CC1=O | 25.7* | 9.7
Cc1nc(SCC(=O)N(c2ccccc2)c2ccccc2)n[nH]1 | / | -0.2
CCC(=O)NC(c1c(C)[nH]n(-c2ccccc2)c1=O)(C(F)(F)F)C(F)(F)F | / | 0.0
Cc1cc(C)c(C#N)c(SCC(O)CS(=O)(=O)c2ccc(C(C)(C)C)cc2)n1 (centres undefined) | / | 0.3
CC(C)(C)c1ccc(S(=O)(=O)/C=C/C#N)cc1 | / | 82.4*
C[C@H](CO)N1C[C@H](C)[C@@H](CN(C)Cc2ccccn2)Oc2ncc(C#CC3(O)CCCC3)cc2C1=O | 41.0* | 2.3
CN(C)c1ccc2c(c1)[C@H]1C[C@@H](CC(=O)NCc3ccccn3)O[C@@H](CO)[C@H]1O2 | 13.5 | -2.6
c1cc(-c2nc(-c3ccc4c(c3)OCCCO4)cs2)ccc1-c1csnn1 | / | 0.5
C[C@@H]1CN([C@@H](C)CO)C(=O)Cc2cc(NC(=O)Cn3cnnn3)ccc2O[C@@H]1CN(C)Cc1ccc(C(F)(F)F)cc1 | 10.8 | -1.8
CN(C)c1ccc2c(c1)[C@H]1C[C@H](CC(=O)NCc3ccccc3)O[C@H](CO)[C@H]1O2 | 44.4* | -1.2
O=S(=O)(Nc1cccnc1)c1cccc(S(=O)(=O)c2ccc(Cl)c(Cl)c2)c1 | / | 46.7*
CCn1c(SCC(=O)O)nnc1-c1c[nH]c2ccccc12 | / | 0.2
O=C(C[C@@H]1C[C@H]2c3cc(NC(=O)NC4CCCCC4)ccc3O[C@H]2[C@H](CO)O1)NCc1ccccn1 | 87.9* | 101.5*
C[C@H](CO)N1C[C@H](C)[C@H](CN(C)C(=O)Nc2ccc(F)cc2)Oc2ncc(Br)cc2C1=O | 3.5 | 33.7*!
CC(C)CC#Cc1ccc2c(c1)O[C@@H](CN(C)C(=O)Cc1cccnc1)[C@H](C)CN([C@H](C)CO)S2(=O)=O | -1.1 | 37.7*
C[C@@H]1CN([C@@H](C)CO)C(=O)Cc2cc(NC(=O)CCC(F)(F)F)ccc2O[C@@H]1CN(C)S(=O)(=O)c1cn(C)cn1 | 3.1 | 2.1
C[C@H](NC(=O)C[C@H]1C[C@H]2c3cc(NC(=O)NC4CCCCC4)ccc3O[C@H]2[C@@H](CO)O1)c1ccccc1 | 0.7 | 0.2
CC(C)CC#Cc1ccc2c(c1)O[C@@H](CN(C)C(=O)Cc1cccnc1)[C@@H](C)CN([C@@H](C)CO)S2(=O)=O | -0.2 | 13.3
Cc1ccc(S(=O)(=O)N(C)C[C@@H]2Oc3ncc(-c4ccncc4)cc3C(=O)N([C@@H](C)CO)C[C@H]2C)cc1 | 38.8* | 2.5
C[C@H](NC(=O)C[C@@H]1C[C@H]2c3cc(NC(=O)NC4CCCCC4)ccc3O[C@H]2[C@@H](CO)O1)c1ccccc1 | 32.1* | 0.1
O=S(=O)(Nc1ccc(Cl)cn1)c1cccc(S(=O)(=O)c2ccccc2)c1 | / | 0.3
Cc1c(NC(=O)CN(c2cc(Cl)ccc2Cl)S(C)(=O)=O)c(=O)n(-c2ccccc2)n1C | / | 0.4
CC(C)CC#Cc1ccc2c(c1)O[C@H](CN(C)C(=O)Cc1cccnc1)[C@@H](C)CN([C@@H](C)CO)S2(=O)=O | 3.0 | 54.3*
C[C@@H]1CN([C@@H](C)CO)C(=O)Cc2cc(NC(=O)Cn3cnnn3)ccc2O[C@H]1CN(C)Cc1ccc(C(F)(F)F)cc1 | ? | 73.7*
COCC(=O)N(C)C[C@H]1Oc2ncc(C#CC(C)(C)O)cc2C(=O)N([C@H](C)CO)C[C@H]1C | 0.0 | -0.2
